This note sets out measurements from ChEMBL document CHEMBL3098070, “Rational design, synthesis and antitubercular evaluation of novel 2-(trifluoromethyl)phenothiazine-[1,2,3]triazole hybrids” (Bioorg Med Chem Lett, 2014).

Data set [1] has as its system Mycobacterium tuberculosis. Description: Antimycobacterial activity against Mycobacterium tuberculosis H37Rv ATCC 27294 assessed as parasite growth inhibition after 28 days by agar dilution method. Format: functional. As to conditions: H37Rv ATCC 27294, 672 h. The essentials:
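Agar dilution in Middlebrook 7H11 with OADC; two-fold dilutions 50.0 to 0.4 µg/mL. Inoculum from fresh 7H11 slants, adjusted to 1 mg/mL wet weight in 0.05% Tween 80 saline, diluted 10-2 to 107 cfu/mL; 5 µL spotted per tube. Incubated 37 °C, read at 28 days. MIC = lowest concentration giving complete growth inhibition; triplicates.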
(In agar dilution, organisms are placed on agar that contains the substance at set levels.)

Data set [2] in a line: Cytotoxicity against HEK293T cells at 50 ug/ml after 72 hrs by MTT assay. Format: cell-based, HEK-293T. As to conditions: human, read-out: INH. The essentials:
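HEK-293T human embryonic kidney cells exposed to compound at 50 µg/mL for 72 h; viability by cellular MTT conversion to formazan (non-radioactive cell proliferation kit); reported as percentage inhibition of cells.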
In general terms: Formazan colour is commonly taken as a measure of viable cells.

Data set [3] in a line: Selectivity index, ratio of cytotoxicity for HEK293T cells to MIC for Mycobacterium tuberculosis H37Rv. Format: toxicity, cell-based, HEK-293T. Particulars: human, read-out: Selectivity Index.

≈ marks a conversion by molar mass, not a printed value. Where only a bound is given, the exact number is not on record here.

As for `COc1ccc(-c2cn(CC(=O)N3c4ccccc4Sc4ccc(C(F)(F)F)cc43)nn2)c(C)c1`, the minimal inhibitory concentration (MIC) (in general, the lowest concentration found to suppress growth) in data set [1] came to 12.5 µg/mL (≈ 25.2 µM).

With `O=C(Cn1cc(-c2cc3ccccc3c3ccccc23)nn1)N1c2ccccc2Sc2ccc(C(F)(F)F)cc21`, the minimal inhibitory concentration (MIC) in data set [1] amounted to 12.5 µg/mL (≈ 22.6 µM).

As for `CCCCCc1ccc(-c2cn(CC(=O)N3c4ccccc4Sc4ccc(C(F)(F)F)cc43)nn2)cc1`, the MIC in data set [1] was at most 25 µg/mL.

On to `CCCCCCc1cn(CC(=O)N2c3ccccc3Sc3ccc(C(F)(F)F)cc32)nn1`, for which the cytotoxicity at 72 h, 50 ug/ml in data set [2] turned out to be 25.6%. In data set [1], the MIC was determined as 6.25 µg/mL (≈ 13.6 µM). The selectivity ratio in data set [3] was over 10.

For `O=C(Cn1cc(CCc2ccccc2)nn1)N1c2ccccc2Sc2ccc(C(F)(F)F)cc21`, in data set [1], the MIC is 25 µg/mL (≈ 52 µM).

Consider `NC(=O)c1cnccn1` [PYRAZINAMIDE], for which, in data set [1], the MIC was found to be 50 µg/mL (≈ 406 µM).

Consider `O=C(Cn1cc(-c2ccc([N+](=O)[O-])cc2)nn1)N1c2ccccc2Sc2ccc(C(F)(F)F)cc21`, for which, in data set [1], the minimum inhibitory concentration (MIC) stood at 25 µg/mL (≈ 50.3 µM).

Take `CCCCc1cn(CC(=O)N2c3ccccc3Sc3ccc(C(F)(F)F)cc32)nn1`: the minimal inhibitory concentration (MIC) in data set [1] is 25 µg/mL (≈ 57.8 µM).

Consider `NNC(=O)c1ccncc1` [ISONIAZID], for which, in data set [1], the MIC was 0.1 µg/mL (≈ 0.729 µM).

On to `O=C(Cn1cc(CCCO)nn1)N1c2ccccc2Sc2ccc(C(F)(F)F)cc21`, for which, in data set [1], the MIC was 12.5 µg/mL (≈ 28.8 µM).

Consider `O=C(Cn1cc(-c2ccsc2)nn1)N1c2ccccc2Sc2ccc(C(F)(F)F)cc21`, for which, in data set [1], the minimal inhibitory concentration (MIC) was 25 µg/mL (≈ 54.5 µM).

Consider `CC[C@@H](CO)NCCN[C@@H](CC)CO` [ETHAMBUTOL], for which, in data set [1], the MIC is 3.13 µg/mL (≈ 15.3 µM).

For the compound `O=C(Cn1cc(C2(O)CCCC2)nn1)N1c2ccccc2Sc2ccc(C(F)(F)F)cc21`, the minimum inhibitory concentration (MIC) in data set [1] stood at 12.5 µg/mL (≈ 27.1 µM).

Turning to `O=C(Cn1cc(-c2ccc(-c3ccccc3)cc2)nn1)N1c2ccccc2Sc2ccc(C(F)(F)F)cc21`, the minimum inhibitory concentration (MIC) in data set [1] amounted to 25 µg/mL (≈ 47.3 µM).

On to `Cc1cccc(-c2cn(CC(=O)N3c4ccccc4Sc4ccc(C(F)(F)F)cc43)nn2)c1`, for which the MIC in data set [1] was determined as 25 µg/mL (≈ 53.6 µM).

For `O=C(Cn1cc(-c2ccccc2)nn1)N1c2ccccc2Sc2ccc(C(F)(F)F)cc21`, the minimal inhibitory concentration (MIC) in data set [1] came to 12.5 µg/mL (≈ 27.6 µM).

On to `CC(C)(C)c1ccc(-c2cn(CC(=O)N3c4ccccc4Sc4ccc(C(F)(F)F)cc43)nn2)cc1`, for which, in data set [1], the minimal inhibitory concentration (MIC) is 25 µg/mL (≈ 49.2 µM).

On to `CCCCCc1cn(CC(=O)N2c3ccccc3Sc3ccc(C(F)(F)F)cc32)nn1`, for which, in data set [1], the minimum inhibitory concentration (MIC) turned out to be 12.5 µg/mL (≈ 28 µM).

Consider `O=C(Cn1cc(-c2ccc(F)cc2F)nn1)N1c2ccccc2Sc2ccc(C(F)(F)F)cc21`, for which the cytotoxicity at 72 h, 50 ug/ml in data set [2] came out at 30.6%. Moreover, the minimal inhibitory concentration (MIC) in data set [1] stood at 6.25 µg/mL (≈ 12.8 µM). In data set [3], the selectivity ratio is over 10.

`COc1ccc2cc(-c3cn(CC(=O)N4c5ccccc5Sc5ccc(C(F)(F)F)cc54)nn3)ccc2c1`: the minimal inhibitory concentration (MIC) in data set [1] came to 25 µg/mL (≈ 46.9 µM).

On to `Cc1ccc(-c2cn(CC(=O)N3c4ccccc4Sc4ccc(C(F)(F)F)cc43)nn2)cc1`, for which the MIC in data set [1] amounted to 25 µg/mL (≈ 53.6 µM).

Take `COc1cccc(-c2cn(CC(=O)N3c4ccccc4Sc4ccc(C(F)(F)F)cc43)nn2)c1`: in data set [2], the cytotoxicity at 72 h, 50 ug/ml came out at 34.6%. The MIC in data set [1] worked out at 6.25 µg/mL (≈ 13 µM). In data set [3], the selectivity ratio is over 10.

`CC(=O)c1ccc(C)cc1OCc1cn(CC(=O)N2c3ccccc3Sc3ccc(C(F)(F)F)cc32)nn1`: the MIC in data set [1] turned out to be 25 µg/mL (≈ 46.4 µM).

Take `O=C(Cn1cc(C2(O)CCCCC2)nn1)N1c2ccccc2Sc2ccc(C(F)(F)F)cc21`: the MIC in data set [1] was determined as 25 µg/mL (≈ 52.7 µM).

In the case of `O=C(Cn1cc(-c2ccc(Cl)c(Cl)c2)nn1)N1c2ccccc2Sc2ccc(C(F)(F)F)cc21`, in data set [1], the MIC is at most 25 µg/mL.
